Screening data (PubChem BioAssay)
Rows were chosen to be rich in hits. Some 5% of all compounds tested hit in one or more screens of this group.
Beta cell apopt – inhibitors of cytokine-induced beta cell apoptosis, primary screen, luminescence | INS-1E cytokine-induced death, ATP luminescence, 48 h; percent of positive-control rescue, neutral wells zero | actives 0.8% (n = 300,000) | AID 435005, 2010 | protection from apoptosis, % (test concentration not listed);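 active = Every replicate reaches about 75%, or at least half do and their mean reaches it too, limit read from the data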;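 also: 0% = cytokine-treated negative control wells and 100% = positive control rescue; higher means more ATP so stronger rescue from cytokine killing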
XBP1 UPR activ – activators of adaptive XBP1 UPR arm, primary screen, cell-based, CHO-XBP1 luciferase reporter, luminescence, uHTS; IRE1-XBP1 UPR activation; percent of tunicamycin response, DMSO as zero; activation, % at 20 µM; actives 0.33% (n = 330,000); AID 463104, 2010;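 active = versus positive control, 20 µM dose yields 30% or more activation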;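 also: 100% = tunicamycin at 10 µg/mL and 0% = DMSO only wells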
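Assay system: CHO-XBP1 luciferase reporter cells; Schedule: 6 h treatment, 37 °C; Detection: glow luminescence from Steady-Glo reagent; Benchmarks: high control tunicamycin 10 µg/mL final, low control DMSO vehicle only.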
CHOP UPR activ – activators of apoptotic CHOP UPR arm, primary screen, cell-based, CHO-CHOP luciferase reporter, luminescence, uHTS; UPR activation; percent of tunicamycin response over DMSO baseline; AID 449763, 2010; activation, % at 10 µM; actives 0.34% (n = 330,000);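 active = at 10 µM dose, activation of 40% or more, normalized to positive control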;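 also: 100% = tunicamycin at 10 µg/mL and 0% = DMSO alone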
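Assay system: CHO cells with stable CHOP pathway luciferase reporter; Buffer or medium: F12 plus 10% serum; Times: 16-18 h cell attachment, then 6 h compound exposure, 37 °C; Signal: luciferase luminescence; Read-out basis: percent activation relative to tunicamycin control; Control set: tunicamycin high control, DMSO low control.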
T cruzi repl – inhibitors of intracellular T. cruzi growth, primary screen, luminescence, NIH3T3 host cells | T. cruzi beta-gal in NIH3T3, 90 h | inhibition, % (test concentration not listed) | actives 1.4% (n = 300,000) | AID 1885, 2009;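 active = mean inhibition across valid replicates above about 55%, limit read from the data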;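 also: signal also drops with host cell toxicity which is not excluded here; 0% = plate median of DMSO wells and 100% = zero luminescence signal; higher percent means less beta-gal luminescence so fewer parasites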
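System – NIH/3T3 host cells with β-galactosidase reporter T. cruzi · Doses – single 50 nL compound addition per well in DMSO · Reagent – 5000 T. cruzi trypomastigotes/well · Medium – Low-serum DMEM with 2% FBS · Timing – ≥90 h infection period, 3 h prior cell attachment · Evaluation – parasite load inhibition, % · Technique – GalScreen luminescence, 60 min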
Mdm2-MdmX inh – inhibitors of human Mdm2-MdmX association, primary screen, cell-based, luminescence, split luciferase, SaOS-2, uHTS; Protein Mdm4 (Homo sapiens) + E3 ubiquitin-protein ligase Mdm2 (Homo sapiens), …; SaOS-2 split-luciferase Mdm2/MdmX complementation; inhibition, % at 8 µM; actives 3% (n = 330,000);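 active = inhibition of at least 50% at 8 µM in the primary screen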
CSC inhib – cancer stem cell viability inhibitors, primary screen, luminescence. cancer stem cell-like cells viability. inhibition, % at 7.5 µM. actives 1.1% (n = 300,000). AID 2717, 2010; in the data active = inhibition above about 75%; tested in HMLE shEcad cells
Mdm2 MdmX conf – Mdm2-MdmX complex disruptors, retested hits, confirmation, luminescence, single concentration; actives 55% (n = 10,000); inhibition, % at 8 µM; Mdm2-MdmX binding, luminescent assay; shares compounds with Mdm2-MdmX inh; in the data active = inhibition above about 40%
FLuc counter – full-length luciferase signal inhibition, confirmation, counter-screen for Mdm2/MdmX interaction inhibitor project, cell-based, single concentration, SaOS-2. shares compounds with Mdm2-MdmX inh. SaOS-2 full-length luciferase counterscreen, luminescence. inhibition, % at 8 µM. actives 77% (n = 6,200);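 active = mean inhibition at 8 µM reaching about 37%, which flags the compound as non-specific, limit read from the data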;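 also: p53-null SaOS-2 cells with luciferase driven by a doxycycline-inducible promoter; compound on cells about two nights before reading with doxycycline added after day one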
Numbers without * were called inactive; · = not tested or not shown.

SMILES | Beta cell apopt | XBP1 UPR activ | CHOP UPR activ | T cruzi repl | Mdm2-MdmX inh | CSC inhib | Mdm2 MdmX conf | FLuc counter
CCS(=O)(=O)NCc1nnc2n1-c1ccc(Br)cc1C(c1ccccc1Cl)=NC2 | -2.5 | -2.5 | 1.3 | 1.6 | 5.0 | -2.9 | · | ·
CCCN1CCCC(C(=O)c2cc(C)c(OC)c(C)c2)C1 (centres undefined) | · | 0.1 | 0.2 | -1.9 | 5.5 | 62.5 | · | ·
COC(=O)C1=C(c2cc3ccccc3s2)C[C@@H]2CC[C@H]1N2C(=O)N1CCOCC1 | -2.0 | -4.6 | -0.7 | -18.3 | 54.8* | 52.5 | 55.0* | 55.5*
CCOCCCn1c(N)c(C(=O)Nc2sc3c(c2C(=O)OC)CCCC3)c2nc3ccccc3nc21 | · | -0.3 | 0.7 | 7.4 | 49.8 | · | · | ·
NC(N)=N/N=C/c1cn(-c2ccccc2)nc1-c1cccs1 | 104.9* | 15.8 | 9.4 | 46.4 | 99.5* | -13.7 | 94.0* | 57.4*
COc1cc(/C=C/C(=O)c2c(O)n(CCc3ccccc3)c(=O)[nH]c2=O)ccc1O | -6.5 | 0.1 | 0.4 | -37.3 | 53.4* | -11.4 | 46.0* | 47.7*
OC(CC#CCN1CCCCCC1)(c1ccccc1)C1CCCC1 (centres undefined) | 8.4 | -1.2 | -1.7 | 23.0 | 15.6 | 18.1 | · | ·
Cc1cc(C)cc(N2C(=O)NC(=O)/C(=C\c3cccn3-c3ccc(Cl)cc3)C2=O)c1 | -3.7 | -7.4 | 270.6* | -25.6 | 68.6* | · | 56.5* | 78.9*
C/C1=C\[C@@H](C)C/C=C/[C@H]2[C@@H]3O[C@]3(C)[C@@H](C)[C@H]3[C@H](Cc4c[nH]c5ccccc45)NC(=O)[C@]32C(=O)/C=C/C(=O)[C@@H]1O | · | -8.1 | -9.4 | 24.3 | 82.6* | 61.9 | 45.7* | 20.5
C[C@H]1CCC/C=C/[C@@H]2C[C@H](O)C[C@H]2[C@H](O)/C=C/C(=O)O1 | 116.9* | 12.1 | 115.1* | · | 97.0* | 100.3* | 98.5* | 47.7*
CCOC(=O)C1CCCN(c2ccc([N+](=O)[O-])c3nonc23)C1 (centres undefined) | · | · | · | -0.1 | · | · | · | ·
COc1cc2c(cc1OC)[C@@H]1C(=O)c3ccc4c(c3O[C@@H]1CO2)C[C@H](C(C)C)O4 | 132.6* | -4.4 | 8.5 | -19.7 | 57.8* | 40.6 | 38.6 | 63.5*
CC1CCCCC1NC(=O)CNC(=S)N1CC2CC(C1)c1cccc(=O)n1C2 (centres undefined) | -13.7 | -4.5 | 1.4 | -3.0 | -2.0 | -7.6 | · | ·
Oc1ccc(-[n+]2c(-c3ccccc3)cc(-c3ccccc3)cc2-c2ccccc2)cc1 | 123.0* | 8.3 | 38.1 | 49.9 | 98.1* | -15.3 | 71.5* | 58.9*
CC[C@@]1(O)C(=O)OCc2c1cc1n(c2=O)Cc2cc3c(NC(=O)CN)cccc3nc2-1 | 71.3 | -1.1 | -0.6 | -32.7 | 83.7* | 108.3* | 78.8* | 56.9*
CC1CCCC(NC(=O)COC(=O)c2cn(C)c3ccccc23)C1C (centres undefined) | 7.3 | -2.9 | 1.9 | · | -6.7 | -4.4 | · | ·
COc1ccccc1OP(=O)(Nc1cccnc1)Oc1ccccc1OC | · | 0.2 | -0.1 | -16.9 | 50.7* | · | 48.1* | 74.4*
C=C1[C@H]2C[C@H]3[C@H]4N5C[C@]6(C)CCC[C@]47[C@H]([C@H]2O)[C@]3(C[C@]5(O)[C@H]67)[C@@H]1O | 0.0 | -0.8 | -1.7 | -6.1 | 11.4 | -8.7 | · | ·
O=C(/C=C/c1ccc2c(c1)OCO2)c1c(O)n(CCc2ccccc2)c(=O)[nH]c1=O | -11.9 | -1.2 | 2.0 | -3.2 | 65.0* | 56.2 | 25.6 | ·
CC1=CC2/C=C(\C)CCC(O)C(O)/C=C/C(=O)C23C(=O)NC(CC(C)C)C3C1C (centres undefined) | 106.1* | -8.8 | -10.0 | 67.1* | 100.3* | 0.6 | 100.3* | 51.1*
CC(C)(C)c1nc(N2CCN(C(=O)c3ccco3)CC2)c2nnn(Cc3ccccc3Cl)c2n1 | 21.1 | 10.6 | 1.4 | · | 57.4* | 119.0* | 9.2 | ·
O=C(/C=C/c1ccccc1)c1c(O)n(CCc2ccccc2)c(=O)[nH]c1=O | 1.5 | 1.8 | 0.7 | -27.1 | 69.1* | 41.7 | 37.4 | ·
COC(=O)C1=C(c2ccc(OC(F)(F)F)cc2)C[C@@H]2CC[C@H]1N2C(=O)NC1CCCCC1 | -0.8 | -4.7 | -1.9 | · | 21.2 | 7.8 | · | ·
O=[N+]([O-])c1ccc(N2CCNCC2)cc1NCc1ccco1 | -3.2 | -1.4 | 0.2 | 4.8 | 10.5 | 8.8 | · | ·
CC(C)[C@H]1C(=O)O[C@H](C(C)C)C(=O)N(C)[C@@H](C(C)C)C(=O)O[C@H](C(C)C)C(=O)N(C)[C@@H](C(C)C)C(=O)O[C@H](C(C)C)C(=O)N1C | 109.0* | 5.4 | 22.8 | 55.2* | 95.3* | -7.3 | 88.2* | 48.5*
C[C@]12CCC3C(CC[C@H]4C[C@@H](O)[C@H](O)C[C@]34C)C1CC[C@@H]2O (some centres undefined) | -2.5 | 0.2 | 1.8 | · | -12.5 | -9.7 | · | ·
COc1cccc(CNCCc2ccc(F)cc2)c1 | -4.1 | -2.6 | -0.2 | 43.2 | 18.5 | 2.7 | · | ·
COc1ccc(-[n+]2c(-c3ccccc3)cc(-c3ccccc3)cc2-c2ccccc2)cc1 | 111.3* | 2.8 | 32.0 | 28.6 | 86.6* | 41.8 | 88.2* | 13.9
C/C=C(\C)C(=O)N[C@@H](c1ccccc1)[C@@H](O)C(=O)O[C@H]1C[C@@]2(O)[C@@H](OC(=O)c3ccccc3)C3[C@](C)(C(=O)[C@H](O)C(=C1C)C2(C)C)[C@@H](O)C[C@H]1OC[C@@]31OC(C)=O (some centres undefined) | · | 2.4 | -0.3 | 53.1 | 53.3* | 62.9 | 64.8* | 41.0*
